# Experimental data reported in ChEMBL document CHEMBL1961794, “Regulation of circadian behaviour and metabolism by synthetic REV-ERB agonists” (Nature, 2012).
# Activity calls are given as the source filed them. The rule behind the calls is not given here.
# What was measured:
# [1] = target: Nuclear receptor subfamily 4 group A member 3 (Homo sapiens) (UniProt Q92570); assay: Effect on NOR1(NR4A3) dependent reporter activity in HEK293 cells at 20 uM; format: cell-based
# Procedure, shortened: (§1)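 Specificity panel covering all 48 human nuclear receptors. HEK293 cells cotransfected with Gal4 DNA-binding domain–nuclear receptor fusions and a luciferase reporter. Compound tested at a single 20 μM concentration. Mean ± s.e.m., n=3.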
# [2] = target: Mineralocorticoid receptor (Homo sapiens) (UniProt P08235); assay: Effect on MCR(NR3C2) dependent reporter activity in HEK293 cells at 20 uM; format: cell-based; procedure, shortened: as §1
# Mus musculus = assay: Decreased expression of REV-ERB responsive gene Cyp7a1 in mouse liver after 6 days at 100 mg/kg; format: functional, organism-based; parameters: dose 100 mg/kg
# [3] = target: Retinoic acid receptor beta (Homo sapiens) (UniProt P10826); assay: Effect on RARB(NR1B2) dependent reporter activity in HEK293 cells at 20 uM; format: cell-based; procedure, shortened: as §1
# [4] = Plasma concentration after 2 hours at 100mg/kg ip dose (10mg/ml solution in 15% Cremophor); format: ADME, organism-based; settings: mouse, read-out: Conc_plasma
# Procedure, shortened: (§2)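 Single 100 mg/kg i.p. dose given to mice as a 10 mg/ml solution in 15% Cremophor. Plasma drug concentration (μM) was measured at 2 and 8 h post-injection. Mean ± s.e.m., n=3.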
# [5] = target: Nuclear receptor subfamily 2 group C member 2 (Homo sapiens) (UniProt P49116); assay: Effect on TR4(NR2C2) dependent reporter activity in HEK293 cells at 20 uM; format: cell-based
# Procedure, shortened: (§3)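 Cotransfection assay in HEK293 cells with Gal4 DNA-binding domain–nuclear receptor fusions, covering a panel of all 48 human nuclear receptors. Compounds were tested at 20 μM, with reporter luciferase as the read-out. Mean ± s.e.m., n=3.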
# [6] = target: Nuclear receptor subfamily 1 group I member 2 (Homo sapiens, UniProt O75469); assay: Effect on PXR(NR1I2) dependent reporter activity in HEK293 cells at 20 uM; format: cell-based; settings: hek293, 20 µM; procedure, shortened: as §1
# [7] = target: COUP transcription factor 1 (Homo sapiens) (UniProt P10589); assay: Effect on TFCOUP1(NR2F1) dependent reporter activity in HEK293 cells at 20 uM; format: cell-based; procedure, shortened: as §3
# [8] = target: Retinoic acid receptor RXR-alpha (Homo sapiens) (UniProt P19793); assay: Effect on RXRA(NR2B1) dependent reporter activity in HEK293 cells at 20 uM; format: cell-based; procedure, shortened: as §1
# [9] = target: Oxysterols receptor LXR-alpha (Homo sapiens) (UniProt Q13133); assay: Effect on LXRA(NR1H3) dependent reporter activity in HEK293 cells at 20 uM; format: cell-based; procedure, shortened: as §1
# [10] = target: Nuclear receptor subfamily 1 group D member 2 (Homo sapiens, UniProt Q14995); assay: Increased REV-ERB-beta LBD dependent repressor activity in HEK293 cell reporter assay; format: cell-based
# [11] = target: Nuclear receptor subfamily 1 group I member 3 (Homo sapiens, UniProt Q14994); assay: Effect on CAR(NR1I3) dependent reporter activity in HEK293 cells at 20 uM; format: cell-based; settings: hek293, 20 µM; procedure, shortened: as §1
# [12] = target: Nuclear receptor ROR-beta (Homo sapiens) (UniProt Q92753); assay: Effect on RORB(NR1F2) dependent reporter activity in HEK293 cells at 20 uM
# [13] = target: Nuclear receptor subfamily 0 group B member 2 (Homo sapiens) (UniProt Q15466); assay: Effect on SHP(NR0B2) dependent reporter activity in HEK293 cells at 20 uM; format: cell-based; procedure, shortened: as §3
# [14] = target: COUP transcription factor 2 (Homo sapiens) (UniProt P24468); assay: Effect on TFCOUP2(NR2F2) dependent reporter activity in HEK293 cells at 20 uM; format: cell-based; procedure, shortened: as §3
# [15] = target: Hepatocyte nuclear factor 4-gamma (Homo sapiens) (UniProt Q14541); assay: Effect on HNF4G(NR2A2) dependent reporter activity in HEK293 cells at 20 uM; format: cell-based; procedure, shortened: as §1
# [16] = target: Nuclear receptor subfamily 2 group F member 6 (Homo sapiens) (UniProt P10588); assay: Effect on EAR2(NR2F6) dependent reporter activity in HEK293 cells at 20 uM; format: cell-based; procedure, shortened: as §1
# [17] = target: Photoreceptor-specific nuclear receptor (Homo sapiens) (UniProt Q9Y5X4); assay: Effect on PNR(NR2E3) dependent reporter activity in HEK293 cells at 20 uM; format: cell-based; procedure, shortened: as §1
# [18] = target: Thyroid hormone receptor alpha (Homo sapiens) (UniProt P10827); assay: Effect on THRA(NR1A1) dependent reporter activity in HEK293 cells at 20 uM; format: cell-based; procedure, shortened: as §3
# [19] = target: Peroxisome proliferator-activated receptor delta (Homo sapiens) (UniProt Q03181); assay: Effect on PPARD(NR1C2) dependent reporter activity in HEK293 cells at 20 uM; format: cell-based; procedure, shortened: as §1
# [20] = target: Steroidogenic factor 1 (Homo sapiens) (UniProt Q13285); assay: Effect on SF1(NR5A1) dependent reporter activity in HEK293 cells at 20 uM; format: cell-based; procedure, shortened: as §1
# [21] = Plasma concentration after 4 hours at 10mg/kg ip dose (10mg/ml suspension in 10%DMSO/10%Tween80); format: ADME, organism-based; settings: mouse, read-out: Conc_plasma
# Procedure, shortened: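 Mice received a single 10 mg/kg i.p. dose as a 10 mg/ml suspension in DMSO/Tween80/water (10/10/80). Plasma was sampled at 1, 2, 4 and 8 h post-injection and drug concentration reported in μM. Mean ± s.e.m., n=3.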
# [22] = target: Nuclear receptor subfamily 2 group E member 1 (Homo sapiens) (UniProt Q9Y466); assay: Effect on TLX(NR2E1) dependent reporter activity in HEK293 cells at 20 uM; format: cell-based; procedure, shortened: as §3
# [23] = target: Estrogen receptor beta (Homo sapiens) (UniProt Q92731); assay: Effect on ESR2(NR3A2) dependent reporter activity in HEK293 cells at 20 uM; format: cell-based; procedure, shortened: as §1
# [24] = target: Estrogen-related receptor gamma (Homo sapiens) (UniProt P62508); assay: Effect on ERR3(NR3B3) dependent reporter activity in HEK293 cells at 20 uM; format: cell-based; procedure, shortened: as §1
# [25] = target: Estrogen receptor (Homo sapiens) (UniProt P03372); assay: Effect on ESR1(NR3A1) dependent reporter activity in HEK293 cells at 20 uM; format: cell-based; procedure, shortened: as §1
# [26] = target: Progesterone receptor (Homo sapiens) (UniProt P06401); assay: Effect on PGR(NR3C3) dependent reporter activity in HEK293 cells at 20 uM; format: cell-based; procedure, shortened: as §1
# [27] = target: Steroid hormone receptor ERR1 (Homo sapiens) (UniProt P11474); assay: Effect on ERR1(NR3B1) dependent reporter activity in HEK293 cells at 20 uM; format: cell-based; procedure, shortened: as §1
# [28] = target: Nuclear receptor subfamily 5 group A member 2 (Homo sapiens) (UniProt O00482); assay: Effect on CPF(NR5A2) dependent reporter activity in HEK293 cells at 20 uM; format: cell-based; procedure, shortened: as §1
# [29] = Plasma concentration after 8 hours at 100mg/kg ip dose (10mg/ml solution in 15% Cremophor); format: ADME, organism-based; settings: mouse, read-out: Conc_plasma; procedure, shortened: as §2
# [30] = target: Androgen receptor (Homo sapiens) (UniProt P10275); assay: Effect on AR(NR3C4) dependent reporter activity in HEK293 cells at 20 uM; format: cell-based; procedure, shortened: as §1
# [31] = target: Bile acid receptor (Homo sapiens) (UniProt Q96RI1); assay: Effect on BAR(NR1H4) dependent reporter activity in HEK293 cells at 20 uM; format: cell-based; procedure, shortened: as §1
# Nuclear receptor ROR-beta (Homo sapiens), sequence (Q92753 whole entry, looked up): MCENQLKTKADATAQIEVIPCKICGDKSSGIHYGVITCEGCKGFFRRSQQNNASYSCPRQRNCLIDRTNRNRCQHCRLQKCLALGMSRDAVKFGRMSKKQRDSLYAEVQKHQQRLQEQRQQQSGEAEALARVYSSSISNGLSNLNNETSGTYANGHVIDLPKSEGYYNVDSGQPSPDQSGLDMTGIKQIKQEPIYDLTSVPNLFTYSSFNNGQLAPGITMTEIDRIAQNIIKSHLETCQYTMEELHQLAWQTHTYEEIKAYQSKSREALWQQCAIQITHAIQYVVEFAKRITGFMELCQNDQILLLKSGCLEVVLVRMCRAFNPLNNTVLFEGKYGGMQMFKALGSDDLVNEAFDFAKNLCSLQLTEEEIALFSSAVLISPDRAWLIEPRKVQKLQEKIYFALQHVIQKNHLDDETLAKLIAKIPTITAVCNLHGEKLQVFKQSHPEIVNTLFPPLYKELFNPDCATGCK
# Nuclear receptor subfamily 2 group F member 6 (Homo sapiens), sequence (P10588 whole entry): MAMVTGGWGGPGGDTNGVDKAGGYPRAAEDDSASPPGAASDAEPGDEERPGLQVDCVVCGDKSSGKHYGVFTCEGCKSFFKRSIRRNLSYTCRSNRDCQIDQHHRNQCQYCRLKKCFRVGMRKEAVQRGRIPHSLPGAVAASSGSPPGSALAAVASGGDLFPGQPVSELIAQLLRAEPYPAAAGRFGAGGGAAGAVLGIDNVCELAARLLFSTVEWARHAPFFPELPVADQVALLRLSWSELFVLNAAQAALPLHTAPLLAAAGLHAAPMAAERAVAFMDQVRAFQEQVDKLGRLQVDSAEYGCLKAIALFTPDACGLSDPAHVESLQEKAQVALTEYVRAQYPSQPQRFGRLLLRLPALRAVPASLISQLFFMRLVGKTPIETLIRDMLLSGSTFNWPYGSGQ
# Nuclear receptor subfamily 1 group I member 3, sequence (Q14994 whole entry): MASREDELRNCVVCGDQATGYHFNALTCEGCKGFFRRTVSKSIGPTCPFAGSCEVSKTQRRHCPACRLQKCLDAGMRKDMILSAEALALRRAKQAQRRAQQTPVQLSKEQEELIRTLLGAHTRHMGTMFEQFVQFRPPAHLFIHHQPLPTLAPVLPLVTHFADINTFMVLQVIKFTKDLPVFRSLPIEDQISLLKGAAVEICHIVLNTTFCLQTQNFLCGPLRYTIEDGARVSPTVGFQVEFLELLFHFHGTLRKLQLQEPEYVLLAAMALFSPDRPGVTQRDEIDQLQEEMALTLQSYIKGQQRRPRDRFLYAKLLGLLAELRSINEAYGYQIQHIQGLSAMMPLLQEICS
# Nuclear receptor subfamily 4 group A member 3 (Homo sapiens), sequence (Q92570 whole entry, the tested form may be a part): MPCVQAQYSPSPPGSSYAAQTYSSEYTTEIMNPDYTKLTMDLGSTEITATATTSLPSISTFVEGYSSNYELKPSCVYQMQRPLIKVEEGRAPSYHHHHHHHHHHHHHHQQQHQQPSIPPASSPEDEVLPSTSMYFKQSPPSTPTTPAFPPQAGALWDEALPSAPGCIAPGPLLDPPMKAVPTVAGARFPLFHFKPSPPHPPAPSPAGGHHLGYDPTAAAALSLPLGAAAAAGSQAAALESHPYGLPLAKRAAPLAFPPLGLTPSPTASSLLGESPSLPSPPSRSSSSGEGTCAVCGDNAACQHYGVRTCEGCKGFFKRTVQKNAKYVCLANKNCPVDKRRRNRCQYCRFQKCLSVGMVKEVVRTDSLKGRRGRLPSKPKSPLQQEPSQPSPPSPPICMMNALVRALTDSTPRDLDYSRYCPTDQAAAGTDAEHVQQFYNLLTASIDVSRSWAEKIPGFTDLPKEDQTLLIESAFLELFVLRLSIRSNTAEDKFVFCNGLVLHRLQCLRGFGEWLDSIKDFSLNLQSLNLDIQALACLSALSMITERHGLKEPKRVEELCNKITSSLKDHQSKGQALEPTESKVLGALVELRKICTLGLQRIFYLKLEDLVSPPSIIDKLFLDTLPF
# Progesterone receptor (Homo sapiens), sequence (P06401 whole entry): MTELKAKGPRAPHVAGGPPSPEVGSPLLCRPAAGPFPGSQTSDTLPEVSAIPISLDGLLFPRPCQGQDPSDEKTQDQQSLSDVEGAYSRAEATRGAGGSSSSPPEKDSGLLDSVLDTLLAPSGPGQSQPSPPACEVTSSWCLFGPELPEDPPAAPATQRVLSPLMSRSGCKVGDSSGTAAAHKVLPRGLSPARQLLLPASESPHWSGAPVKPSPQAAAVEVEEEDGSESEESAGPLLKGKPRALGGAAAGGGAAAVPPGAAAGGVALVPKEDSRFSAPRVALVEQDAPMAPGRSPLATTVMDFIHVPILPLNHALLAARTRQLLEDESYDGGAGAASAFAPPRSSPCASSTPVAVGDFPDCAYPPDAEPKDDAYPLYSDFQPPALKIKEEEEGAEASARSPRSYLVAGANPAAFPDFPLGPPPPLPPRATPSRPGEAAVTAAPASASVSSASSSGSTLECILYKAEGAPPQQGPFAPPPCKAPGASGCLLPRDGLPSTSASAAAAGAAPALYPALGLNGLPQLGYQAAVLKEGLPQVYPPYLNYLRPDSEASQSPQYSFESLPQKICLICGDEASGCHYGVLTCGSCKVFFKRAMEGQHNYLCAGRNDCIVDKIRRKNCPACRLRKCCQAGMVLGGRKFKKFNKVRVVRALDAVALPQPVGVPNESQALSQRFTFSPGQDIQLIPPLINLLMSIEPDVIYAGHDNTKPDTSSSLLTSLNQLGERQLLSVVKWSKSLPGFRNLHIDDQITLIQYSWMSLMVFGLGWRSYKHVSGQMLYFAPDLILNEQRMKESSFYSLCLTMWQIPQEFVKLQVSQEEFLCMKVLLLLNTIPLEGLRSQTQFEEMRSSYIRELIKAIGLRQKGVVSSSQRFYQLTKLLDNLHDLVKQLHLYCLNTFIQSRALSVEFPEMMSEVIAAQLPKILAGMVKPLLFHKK
# Nuclear receptor subfamily 0 group B member 2 (Homo sapiens), sequence (Q15466 whole entry): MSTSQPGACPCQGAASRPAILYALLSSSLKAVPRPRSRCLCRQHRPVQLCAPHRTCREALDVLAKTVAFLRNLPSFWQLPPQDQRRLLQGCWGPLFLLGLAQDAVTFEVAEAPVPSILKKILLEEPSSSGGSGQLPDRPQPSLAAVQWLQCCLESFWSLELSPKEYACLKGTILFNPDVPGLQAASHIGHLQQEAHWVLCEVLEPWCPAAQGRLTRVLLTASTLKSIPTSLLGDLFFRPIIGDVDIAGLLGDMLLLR
# COUP transcription factor 2 (Homo sapiens), sequence (P24468 whole entry): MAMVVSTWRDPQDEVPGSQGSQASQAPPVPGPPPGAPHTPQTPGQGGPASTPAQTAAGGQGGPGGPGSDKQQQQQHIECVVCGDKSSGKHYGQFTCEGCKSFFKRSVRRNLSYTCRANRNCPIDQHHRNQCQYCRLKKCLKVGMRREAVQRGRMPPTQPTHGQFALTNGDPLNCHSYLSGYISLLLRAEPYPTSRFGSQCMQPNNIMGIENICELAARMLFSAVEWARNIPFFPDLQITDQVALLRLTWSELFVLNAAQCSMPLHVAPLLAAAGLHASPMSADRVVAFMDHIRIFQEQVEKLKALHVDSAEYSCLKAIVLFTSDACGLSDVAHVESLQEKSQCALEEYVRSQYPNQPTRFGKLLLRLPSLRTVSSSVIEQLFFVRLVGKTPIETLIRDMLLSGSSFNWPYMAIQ
# Nuclear receptor subfamily 1 group D member 2, sequence (Q14995 whole entry, the tested form may be a part): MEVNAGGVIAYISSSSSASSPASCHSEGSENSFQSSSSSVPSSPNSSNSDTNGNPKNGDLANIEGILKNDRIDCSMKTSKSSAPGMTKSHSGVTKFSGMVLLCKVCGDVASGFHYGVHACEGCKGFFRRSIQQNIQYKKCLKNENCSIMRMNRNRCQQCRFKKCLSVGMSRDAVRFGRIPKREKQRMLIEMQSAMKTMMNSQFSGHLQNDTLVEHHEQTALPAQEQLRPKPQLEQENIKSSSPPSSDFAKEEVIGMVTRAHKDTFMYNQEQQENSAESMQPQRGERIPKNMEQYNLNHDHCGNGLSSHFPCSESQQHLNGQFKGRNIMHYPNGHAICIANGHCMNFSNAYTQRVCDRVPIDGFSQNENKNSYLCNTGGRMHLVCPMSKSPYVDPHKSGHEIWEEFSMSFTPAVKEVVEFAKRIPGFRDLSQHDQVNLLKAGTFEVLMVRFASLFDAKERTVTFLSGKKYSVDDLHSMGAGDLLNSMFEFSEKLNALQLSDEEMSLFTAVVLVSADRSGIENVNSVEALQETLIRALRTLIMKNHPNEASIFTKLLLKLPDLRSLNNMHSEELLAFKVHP
# Estrogen receptor beta (Homo sapiens), sequence (Q92731 whole entry): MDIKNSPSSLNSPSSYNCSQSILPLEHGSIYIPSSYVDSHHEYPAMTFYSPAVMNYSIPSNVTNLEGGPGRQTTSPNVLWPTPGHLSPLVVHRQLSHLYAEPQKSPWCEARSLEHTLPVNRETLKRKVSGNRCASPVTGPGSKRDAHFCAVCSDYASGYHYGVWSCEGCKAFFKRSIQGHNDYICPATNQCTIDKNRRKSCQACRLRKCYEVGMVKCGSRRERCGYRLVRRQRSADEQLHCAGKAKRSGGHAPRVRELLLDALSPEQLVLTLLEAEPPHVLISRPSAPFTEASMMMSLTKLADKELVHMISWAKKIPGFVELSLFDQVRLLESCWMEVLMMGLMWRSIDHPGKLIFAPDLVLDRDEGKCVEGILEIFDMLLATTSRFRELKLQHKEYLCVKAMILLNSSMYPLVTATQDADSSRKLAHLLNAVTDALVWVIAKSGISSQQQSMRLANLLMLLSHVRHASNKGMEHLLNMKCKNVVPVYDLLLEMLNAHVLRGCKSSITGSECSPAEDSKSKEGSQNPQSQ
# Hepatocyte nuclear factor 4-gamma (Homo sapiens), sequence (Q14541 whole entry): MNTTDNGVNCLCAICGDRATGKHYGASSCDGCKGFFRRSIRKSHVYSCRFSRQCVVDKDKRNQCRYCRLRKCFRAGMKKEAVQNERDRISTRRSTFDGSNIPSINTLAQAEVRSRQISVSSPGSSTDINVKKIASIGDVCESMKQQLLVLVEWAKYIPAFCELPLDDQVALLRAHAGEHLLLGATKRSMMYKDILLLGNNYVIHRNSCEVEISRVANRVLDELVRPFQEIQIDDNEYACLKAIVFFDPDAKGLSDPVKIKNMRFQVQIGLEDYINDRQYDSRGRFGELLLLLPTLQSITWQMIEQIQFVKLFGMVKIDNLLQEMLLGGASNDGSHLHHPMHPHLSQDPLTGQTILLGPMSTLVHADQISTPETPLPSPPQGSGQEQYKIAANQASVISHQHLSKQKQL
Structure (SMILES),inhibition [1],inhibition [2],Reduced_Cyp7a1_gene_exp (Mus musculus),inhibition [3],concentration at 2 h [4],inhibition [5],Inhibition [6],inhibition [7],inhibition [8],inhibition [9],IC50 [10],Inhibition [11],inhibition [12],inhibition [13],inhibition [14],inhibition [15],inhibition [16],inhibition [17],inhibition [18],inhibition [19],also measured
CCOC(=O)N1CCC(CN(Cc2ccc(Cl)cc2)Cc2ccc([N+](=O)[O-])s2)C1 (centres undefined) [SR9009],inactive,inactive,Active,inactive,22900 nM,inactive,Not Active,inactive,inactive,inactive,0.8 µM (agonist),Not Active,inactive,inactive,inactive,inactive,inactive,inactive,inactive,inactive,inhibition [20]: inactive; concentration at 4 h [21]: 220 nM; inhibition [22]: inactive; inhibition [23]: inactive; inhibition [24]: inactive; inhibition [25]: inactive; inhibition [26]: inactive; inhibition [27]: inactive; inhibition [28]: inactive; concentration at 8 h [29]: 1500 nM; inhibition [30]: inactive; inhibition [31]: inactive
CCCCCNC(=O)N1CCC(CN(Cc2ccc(Cl)cc2)Cc2ccc([N+](=O)[O-])s2)C1 (centres undefined) [SR9011],inactive,inactive,Active,inactive,15300 nM,inactive,Not Active,inactive,inactive,inactive,0.56 µM (agonist),Not Active,inactive,inactive,inactive,inactive,inactive,inactive,inactive,inactive,inhibition [20]: inactive; concentration at 4 h [21]: 110 nM; inhibition [22]: inactive; inhibition [23]: inactive; inhibition [24]: inactive; inhibition [25]: inactive; inhibition [26]: inactive; inhibition [27]: inactive; inhibition [28]: inactive; concentration at 8 h [29]: 740 nM; inhibition [30]: inactive; inhibition [31]: inactive
